Reference: paper PMC6039208 (Clinical and Translational Science, 2018)
Blank lines part the entries; values can stand above or below the compound they belong to.

Legend:
CYP3A4 = CYP3A4 (Homo sapiens, UniProt P08684); format: in vivo; details: patients with AML
FLT3‐ITD [1] = details: cited from earlier work
[2] = Population PK model of sorafenib and its N‐oxide metabolite in patients with AML; format: in vivo, human
[3] = cited from earlier work
ERK = assay: Exposure‐response; format: cell-based, human; details: for Imax,ERK, maximum inhibitory effect on ERK activity: as fraction
Method in brief: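 Ex vivo ERK activity in FLT3‑ITD TF‑1 cells was read by Western blot as percent of each patient's baseline (100%). An inhibitory Emax model versus metabolite‑adjusted concentration was fitted sequentially to the PK model by FOCE‑I, with Imax estimated.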

FLT3‐ITD [4] = molecular target: T1, FLT3‐ITD (Homo sapiens, UniProt P36888); assay: Exposure‐response; format: cell-based; details: doses given in this study (400 or 600 mg b.i.d.)
T1 sequence (P36888 27-993): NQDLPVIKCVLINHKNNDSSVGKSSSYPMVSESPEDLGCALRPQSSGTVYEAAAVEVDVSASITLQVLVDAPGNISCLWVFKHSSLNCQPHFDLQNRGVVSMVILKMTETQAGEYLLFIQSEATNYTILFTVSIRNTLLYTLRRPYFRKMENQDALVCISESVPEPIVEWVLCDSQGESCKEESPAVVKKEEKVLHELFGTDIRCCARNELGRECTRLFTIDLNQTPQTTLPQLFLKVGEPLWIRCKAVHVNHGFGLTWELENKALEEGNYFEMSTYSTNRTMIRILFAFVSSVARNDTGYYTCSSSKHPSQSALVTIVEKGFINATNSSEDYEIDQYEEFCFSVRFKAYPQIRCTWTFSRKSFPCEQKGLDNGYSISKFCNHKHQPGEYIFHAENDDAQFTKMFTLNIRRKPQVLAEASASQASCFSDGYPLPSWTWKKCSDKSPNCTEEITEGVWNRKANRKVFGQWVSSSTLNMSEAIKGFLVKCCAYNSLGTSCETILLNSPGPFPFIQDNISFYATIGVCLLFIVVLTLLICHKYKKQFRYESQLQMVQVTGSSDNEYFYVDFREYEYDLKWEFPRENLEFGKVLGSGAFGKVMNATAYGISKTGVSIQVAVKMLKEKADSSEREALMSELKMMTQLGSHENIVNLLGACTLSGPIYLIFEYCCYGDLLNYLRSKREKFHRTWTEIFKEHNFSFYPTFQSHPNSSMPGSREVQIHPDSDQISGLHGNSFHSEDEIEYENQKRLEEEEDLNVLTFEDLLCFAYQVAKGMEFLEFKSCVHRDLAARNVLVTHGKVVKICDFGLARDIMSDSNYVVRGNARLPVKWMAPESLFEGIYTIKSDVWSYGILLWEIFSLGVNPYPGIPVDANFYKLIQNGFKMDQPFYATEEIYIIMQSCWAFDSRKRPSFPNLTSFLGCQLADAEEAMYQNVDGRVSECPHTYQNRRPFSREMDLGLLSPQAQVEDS

[5] = cited from earlier work; remark: listed apart in the source
[6] = FOCE‐I estimate, typical value at 80 kg

Chain of CYP3A4 (P08684 whole entry): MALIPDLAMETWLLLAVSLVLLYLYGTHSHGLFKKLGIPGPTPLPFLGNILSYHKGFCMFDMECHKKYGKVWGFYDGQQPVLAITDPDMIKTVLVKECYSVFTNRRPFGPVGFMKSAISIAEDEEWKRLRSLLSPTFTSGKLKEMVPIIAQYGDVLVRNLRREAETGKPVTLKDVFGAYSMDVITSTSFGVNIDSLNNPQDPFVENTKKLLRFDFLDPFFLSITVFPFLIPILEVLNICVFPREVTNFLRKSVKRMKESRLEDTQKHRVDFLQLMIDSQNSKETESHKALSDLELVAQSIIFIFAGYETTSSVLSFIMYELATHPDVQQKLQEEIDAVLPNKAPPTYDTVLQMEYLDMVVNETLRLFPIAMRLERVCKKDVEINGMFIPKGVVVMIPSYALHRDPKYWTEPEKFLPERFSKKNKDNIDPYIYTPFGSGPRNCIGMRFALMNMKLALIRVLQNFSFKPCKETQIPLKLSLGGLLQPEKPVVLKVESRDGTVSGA

- change in sorafenib exposure in the presence of the inhibitor (CYP3A4): no change
Compound: C[C@@H](c1ncncc1F)[C@](O)(Cn1cncn1)c1ccc(F)cc1F [voriconazole]

- CLm, clearance of the N‐oxide metabolite [2, 6]: 116 L/h
- V7, apparent volume of distribution (compartment A7) of the N‐oxide metabolite [2, 6]: 89.80 L
- CLm, clearance of the N‐oxide metabolite ([2]; median of 1,000 bootstraps): 123 L/h
- V7, apparent volume of distribution (compartment A7) of the N‐oxide metabolite ([2]; median of 1,000 bootstraps): 94.50 L
Compound: CNC(=O)c1cc(Oc2ccc(NC(=O)Nc3ccc(Cl)c(C(F)(F)F)c3)cc2)cc[n+]1[O-] [sorafenib N‐oxide]
- fold more potent than the parent drug, FLT3‐ITD potency (FLT3‐ITD [1]; in vitro study, N‐oxide vs sorafenib): 14.59 fold

- K64, release rate constant from gallbladder back to the gastrointestinal track ([2]; FOCE‐I estimate): 0.173 h⁻¹
- TENT, time controller of enterohepatic recirculation (time after dose) ([2]; FOCE‐I estimate): 5.48 h
- fENT, fraction of sorafenib that goes through enterohepatic circulation ([2]; FOCE‐I estimate): 50.20%
- Ka, absorption rate constant ([2]; FOCE‐I estimate, patients with AML, oral): 3.75 h⁻¹
- clearance ([2]; human, plasma, oral, CL, total clearance, median of 1,000 bootstraps): 237 mL/min
- fraction unbound ([2]; human, plasma, oral, fu, %fraction of unbound sorafenib, FOCE‐I estimate): 0.0181
- K64, release rate constant from gallbladder back to the gastrointestinal track ([2]; median of 1,000 bootstraps): 0.17 h⁻¹
- Ka, absorption rate constant ([2]; median of 1,000 bootstraps): 3.78 h⁻¹
- TENT, time controller of enterohepatic recirculation (time after dose) ([2]; median of 1,000 bootstraps): 5.47 h
- fENT, fraction of sorafenib that goes through enterohepatic circulation ([2]; median of 1,000 bootstraps): 50.20%
- concentration dependence of plasma protein binding ([2]; within the observed concentration range): concentration independent
- extent of FLT3‐ITD activity inhibition (FLT3‐ITD [4]): fully inhibited
Compound: CNC(=O)c1cc(Oc2ccc(NC(=O)Nc3ccc(Cl)c(C(F)(F)F)c3)cc2)ccn1 [sorafenib]
- in vitro FLT3‐ITD inhibitory activity compared with midostaurin (FLT3‐ITD [1]): fourfold higher
- dose above which saturable absorption occurs [3]: over 400 mg
- time to steady‐state [3]: ≤ 7 days
- Imax,ERK, maximum inhibitory effect on ERK activity (ERK; FOCE‐I estimate): 0.84
- extent of ERK activity inhibition (ERK; doses given in this study (400 or 600 mg b.i.d.)): could not be completely inhibited
- Imax,ERK, maximum inhibitory effect on ERK activity (ERK; median of 1,000 bootstraps): 0.82
- dose‐limiting toxicity rate ([5]; 400 mg b.i.d. regimen, 2/9 patients, original clinical trial ref 9): ~20%
- proportion of patients with AML able to adhere to dosing ([5]; continuous 400 mg b.i.d.): 18%
